From ChEMBL document CHEMBL1126989, “Synthesis and cytotoxicity of 1,6,7,8-substituted 2-(4'-substituted phenyl)-4-quinolones and related compounds: identification as antimitotic agents interacting with tubulin” (J Med Chem, 1993)
Converted amounts (≈) assume the structure as drawn.

system: HCT-8; experiment: Cytotoxicity in vitro expressed as 50% reduction in cell number after a 3-day incubation, in human ileocecal carcinoma HCT-8 cell line; assay type: functional, cell-based; conditions: HCT-8, 72 h
In short: (§1)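 Cell lines adapted to antibiotic-free RPMI-1640 with 10% fetal calf serum; ca. 1×10^5 cells per well, overnight stabilization, then serial dilutions added, quadruplicate per concentration; medium-only controls. After 3-4 days, MTT added and incubated overnight; formazan dissolved in DMSO, absorbance at 570 nm. EC50 calculated from two data points bracketing 50% growth inhibition. Actinomycin as positive control.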

SMILES	EC50 [µg/mL]
CC(C)COc1cc(-c2ccccc2)nc2ccccc12	> 10
Oc1cc(-c2ccccc2)nc2cc(Cl)ccc12	0.45 (≈ 1.76 µM)
Oc1cc(-c2ccccc2)nc2c(O)cccc12	> 10
Oc1ccc2nc(-c3ccccc3)cc(O)c2c1	7.75 (≈ 32.7 µM)
CCOc1cc(-c2ccccc2)nc2ccccc12	> 10
CCCOc1cc(-c2ccccc2)nc2ccccc12	> 10
COc1ccc2c(O)cc(-c3ccccc3)nc2c1	4.86 (≈ 19.3 µM)
c1ccc(COc2cc(-c3ccccc3)nc3ccccc23)cc1	> 10
Oc1cc(-c2ccccc2)nc2ccc(F)cc12	1.36 (≈ 5.68 µM)
Oc1cc(-c2ccccc2)nc2ccccc12	0.8 (≈ 3.62 µM)
COc1cccc2c(O)cc(-c3ccccc3)nc12	0.55 (≈ 2.19 µM)

system: L1210 (1565); experiment: Cytotoxicity in vitro expressed as 50% reduction in cell number after a 3-day incubation, in murine leukemia L-1210 cell line; assay type: functional, cell-based; conditions: Mus musculus, 72 h; in short: as §1

SMILES	EC50 [µg/mL]
CC(C)COc1cc(-c2ccccc2)nc2ccccc12	> 10
Oc1cc(-c2ccccc2)nc2cc(Cl)ccc12	< 0.1
Oc1cc(-c2ccccc2)nc2c(O)cccc12	> 10
Oc1ccc2nc(-c3ccccc3)cc(O)c2c1	0.83 (≈ 3.5 µM)
CCOc1cc(-c2ccccc2)nc2ccccc12	> 10
CCCOc1cc(-c2ccccc2)nc2ccccc12	> 10
COc1ccc2c(O)cc(-c3ccccc3)nc2c1	0.57 (≈ 2.27 µM)
c1ccc(COc2cc(-c3ccccc3)nc3ccccc23)cc1	> 10
Oc1cc(-c2ccccc2)nc2ccc(F)cc12	< 0.01
COCOc1ccc(-c2cc(=O)c3ccccc3n2C)cc1	> 10
Oc1cc(-c2ccccc2)nc2ccccc12	0.06 (≈ 0.271 µM)
COc1cccc2c(O)cc(-c3ccccc3)nc12	7.68 (≈ 30.6 µM)

system: A549; experiment: Cytotoxicity in vitro expressed as 50% reduction in cell number after a 3-day incubation, in human lung carcinoma A-549 cell line; assay type: functional, cell-based; conditions: A549, 72 h; in short: as §1

SMILES	EC50 [µg/mL]
CC(C)COc1cc(-c2ccccc2)nc2ccccc12	> 10
Oc1cc(-c2ccccc2)nc2cc(Cl)ccc12	2.89 (≈ 11.3 µM)
Oc1cc(-c2ccccc2)nc2c(O)cccc12	> 10
Oc1ccc2nc(-c3ccccc3)cc(O)c2c1	8.14 (≈ 34.3 µM)
CCOc1cc(-c2ccccc2)nc2ccccc12	> 10
CCCOc1cc(-c2ccccc2)nc2ccccc12	> 10
COc1ccc2c(O)cc(-c3ccccc3)nc2c1	0.73 (≈ 2.91 µM)
c1ccc(COc2cc(-c3ccccc3)nc3ccccc23)cc1	> 10
Oc1cc(-c2ccccc2)nc2ccc(F)cc12	0.38 (≈ 1.59 µM)
Oc1cc(-c2ccccc2)nc2ccccc12	0.5 (≈ 2.26 µM)
COc1cccc2c(O)cc(-c3ccccc3)nc12	6.77 (≈ 26.9 µM)

system: P388; experiment: Cytotoxicity in vitro expressed as 50% reduction in cell number after a 3-day incubation, in murine leukemia P-388 cell line; assay type: functional, cell-based; conditions: Mus musculus, P388, 72 h; in short: as §1

SMILES	EC50 [µg/mL]
CC(C)COc1cc(-c2ccccc2)nc2ccccc12	> 10
Oc1cc(-c2ccccc2)nc2cc(Cl)ccc12	< 0.1
Oc1cc(-c2ccccc2)nc2c(O)cccc12	> 10
Oc1ccc2nc(-c3ccccc3)cc(O)c2c1	2.86 (≈ 12.1 µM)
CCOc1cc(-c2ccccc2)nc2ccccc12	6 (≈ 24.1 µM)
CCCOc1cc(-c2ccccc2)nc2ccccc12	6.9 (≈ 26.2 µM)
COc1ccc2c(O)cc(-c3ccccc3)nc2c1	0.67 (≈ 2.67 µM)
c1ccc(COc2cc(-c3ccccc3)nc3ccccc23)cc1	> 10
Oc1cc(-c2ccccc2)nc2ccc(F)cc12	0.08 (≈ 0.334 µM)
COCOc1ccc(-c2cc(=O)c3ccccc3n2C)cc1	> 10
Oc1cc(-c2ccccc2)nc2ccccc12	0.08 (≈ 0.362 µM)
COc1cccc2c(O)cc(-c3ccccc3)nc12	> 10

system: KB; experiment: Cytotoxicity in vitro expressed as 50% reduction in cell number after a 3-day incubation, in human epidermoid carcinoma KB cell line; assay type: functional, cell-based; conditions: 72 h; in short: as §1

SMILES	EC50 [µg/mL]
CC(C)COc1cc(-c2ccccc2)nc2ccccc12	> 4
Oc1cc(-c2ccccc2)nc2cc(Cl)ccc12	< 0.1
Oc1cc(-c2ccccc2)nc2c(O)cccc12	> 10
Oc1ccc2nc(-c3ccccc3)cc(O)c2c1	0.41 (≈ 1.73 µM)
CCOc1cc(-c2ccccc2)nc2ccccc12	6.7 (≈ 26.9 µM)
CCCOc1cc(-c2ccccc2)nc2ccccc12	4.5 (≈ 17.1 µM)
COc1ccc2c(O)cc(-c3ccccc3)nc2c1	0.53 (≈ 2.11 µM)
c1ccc(COc2cc(-c3ccccc3)nc3ccccc23)cc1	1.6 (≈ 5.14 µM)
Oc1cc(-c2ccccc2)nc2ccc(F)cc12	< 0.01
Oc1cc(-c2ccccc2)nc2ccccc12	0.09 (≈ 0.407 µM)
COc1cccc2c(O)cc(-c3ccccc3)nc12	5.05 (≈ 20.1 µM)

biological target: Tubulin beta chain (Bos taurus, UniProt Q6B856); experiment: (§2) Inhibition of tubulin polymerization; assay type: functional; conditions: not given
In short: (§3)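 Bovine brain tubulin 1.0 mg/mL (10 μM) with 1.0 M repurified monosodium glutamate, 1.0 mM MgCl2, 4% DMSO and drug; preincubated 15 min at 37 °C, chilled, GTP added; turbidity at 350 nm after jump from 0 to 37 °C, followed 20 min.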

Sequence of Tubulin beta chain (Q6B856 whole entry): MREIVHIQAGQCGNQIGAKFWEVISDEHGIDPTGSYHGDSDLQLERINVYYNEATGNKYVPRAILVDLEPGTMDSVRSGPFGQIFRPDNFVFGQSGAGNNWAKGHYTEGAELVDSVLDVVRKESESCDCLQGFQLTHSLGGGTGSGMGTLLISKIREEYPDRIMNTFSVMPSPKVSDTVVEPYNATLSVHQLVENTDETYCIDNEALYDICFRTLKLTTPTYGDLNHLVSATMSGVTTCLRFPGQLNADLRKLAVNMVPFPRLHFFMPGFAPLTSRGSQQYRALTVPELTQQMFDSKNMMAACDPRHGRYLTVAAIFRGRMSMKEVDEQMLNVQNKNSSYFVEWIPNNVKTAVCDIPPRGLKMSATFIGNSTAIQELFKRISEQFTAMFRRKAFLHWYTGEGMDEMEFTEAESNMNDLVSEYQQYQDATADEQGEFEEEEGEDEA

IC50 [µM]	SMILES
16	Oc1ccc2nc(-c3ccccc3)cc(O)c2c1
4.8	COc1ccc2c(O)cc(-c3ccccc3)nc2c1
3.3	Oc1cc(-c2ccccc2)nc2ccc(F)cc12
> 40	COc1cccc2c(O)cc(-c3ccccc3)nc12

SMILES	IC50 [µM]
COc1cc([C@@H]2c3cc4c(cc3[C@H](O)[C@H]3COC(=O)[C@H]23)OCO4)cc(OC)c1OC [PODOFILOX]	1.3

biological target: Tubulin; experiment: as §2; assay type: functional; conditions: not given; in short: as §3

IC50 [µM]	SMILES
7.3	Oc1cc(-c2ccccc2)nc2ccccc12

system: RPMI-7951; experiment: Cytotoxicity in vitro expressed as 50% reduction in cell number after a 3-day incubation, in human melanoma RPMI-7951 cell line; assay type: functional, cell-based; conditions: RPMI-7951, 72 h; in short: as §1

SMILES	EC50 [µg/mL]
Oc1cc(-c2ccccc2)nc2cc(Cl)ccc12	< 0.1
Oc1cc(-c2ccccc2)nc2c(O)cccc12	> 10
Oc1ccc2nc(-c3ccccc3)cc(O)c2c1	3.92 (≈ 16.5 µM)
COc1ccc2c(O)cc(-c3ccccc3)nc2c1	0.43 (≈ 1.71 µM)
Oc1cc(-c2ccccc2)nc2ccc(F)cc12	0.53 (≈ 2.22 µM)
Oc1cc(-c2ccccc2)nc2ccccc12	0.37 (≈ 1.67 µM)
COc1cccc2c(O)cc(-c3ccccc3)nc12	> 10

system: not listed separately; experiment: Percentage inhibition of colchicine binding(1: 1 ratio of inhibitor: colchicine); assay type: functional; conditions: concentration not given here

inhibition [%]	SMILES
97	COc1ccc(/C=C\c2cc(OC)c(OC)c(OC)c2)cc1O
